Active and inactive are the calls of the source. No cut-off for these calls is given here.
How the values were obtained:
[1] = target: T1, Histone-lysine N-methyltransferase SMYD3 (Homo sapiens, UniProt Q9H7B4); assay: Binding affinity to recombinant human SMYD3 expressed in Escherichia coli assessed as catalytic inhibition using DYDNPIFEKFGKGGTYPRRYHVSYHGK-Biotin as substrate by scintillation proximity assay
T1 sequence (Q9H7B4 whole entry): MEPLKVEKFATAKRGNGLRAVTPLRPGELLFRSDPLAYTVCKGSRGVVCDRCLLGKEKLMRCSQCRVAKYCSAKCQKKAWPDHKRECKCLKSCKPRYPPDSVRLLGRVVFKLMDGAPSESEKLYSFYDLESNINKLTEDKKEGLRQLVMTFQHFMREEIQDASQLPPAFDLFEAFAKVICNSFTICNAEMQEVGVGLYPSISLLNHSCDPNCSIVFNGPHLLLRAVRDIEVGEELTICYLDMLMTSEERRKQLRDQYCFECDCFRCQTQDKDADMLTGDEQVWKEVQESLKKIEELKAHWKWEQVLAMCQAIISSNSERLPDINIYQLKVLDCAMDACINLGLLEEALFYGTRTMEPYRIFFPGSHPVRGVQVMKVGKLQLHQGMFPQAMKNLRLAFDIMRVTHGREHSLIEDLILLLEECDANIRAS

[2] = Lipophilicity, log D of the compound at pH 7.5; format: physicochemical; details: buffer
[3] = target: T1, Histone-lysine N-methyltransferase SMYD3; assay: Binding affinity to recombinant human SMYD3 expressed in Escherichia coli assessed as dissociation constant by isothermal titration calorimetry
How it was run: (§1)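 Syringe held compound at 0.3 mM in 20 mM HEPES pH 7.4, 150 mM NaCl, 0.005% Tween 20, 2.5% DMSO; eight 4 µL injections at 180 s intervals into SMYD3.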

[4] = target: T2, Histone-lysine N-methyltransferase SMYD3 (Homo sapiens) (UniProt Q9H7B4); assay: Binding affinity to recombinant human SMYD3 expressed in Escherichia coli assessed as change in entropy at 0.3 mM by isothermal titration calorimetry; how it was run: as §1
T2 sequence (whole entry): T1 sequence (Q9H7B4 whole entry)

Homo sapiens [5] = species: Homo sapiens; assay: Selectivity ratio of IC50 for recombinant human SMYD3 to the IC50 for inhibition of SMYD3- dependent MAP3K2 methylation
[6] = tested on: Histone-lysine N-methyltransferase SMYD3 (Homo sapiens), Q9H7B4 [UNDEFINED MUTATION]; assay: (§2) Inhibition of SMYD3 catalytic inactive mutant co-expressed with HA-tagged MAP3K2 transfected in human HeLa cells assessed as reduction of MAP3K2-K260me3 level incubated for 20 hrs by Western blotting analysis; format: cell-based
How it was run: (§3)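 After 4 h, compound or DMSO for 20 h. Lysates immunoblotted for MAP3K2-K260me3 (in-house antibody), HA, SMYD3 and MAP3K2 with infrared secondaries. K260me3 signal normalized to HA; three technical replicates, mean ± SEM, nonlinear fit.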

[7] = target: Histone-lysine N-methyltransferase SMYD3 (Homo sapiens, UniProt Q9H7B4); assay: as §2; format: cell-based; how it was run: as §3
[8] = target: T2, Histone-lysine N-methyltransferase SMYD3 (Homo sapiens); assay: Binding affinity to recombinant human SMYD3 expressed in Escherichia coli assessed as fold change at varying MAP3K2 substrate concentration of upto 150 uM with 10 fold Km concentration by scintillation proximity assay
How it was run: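 SPA, 10 nM SMYD3 methylating biotinylated MAP3K2 249–273 peptide with 3H-SAM in 20 mM Tris pH 9, 2.5 mM DTT, 0.01% Triton X-100; 40 min, 23 °C, GuHCl quench.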

[9] = target: Histone acetyltransferase p300 (Homo sapiens) (UniProt Q09472); assay: Inhibition of EP300 (unknown origin)
[10] = target: Histone-lysine N-methyltransferase EHMT2 (Homo sapiens) (UniProt Q96KQ7); assay: Inhibition of G9a (unknown origin)
[11] = target: Histone-lysine N-methyltransferase 2C (Homo sapiens) (UniProt Q8NEZ4); assay: Inhibition of MLL3 (unknown origin)
[12] = target: Histone-lysine N-methyltransferase, H3 lysine-36 specific (Homo sapiens) (UniProt Q96L73); assay: Inhibition of NSD1 (unknown origin)
Homo sapiens [13] = species: Homo sapiens; assay: Inhibition of PRC2 (unknown origin)
[14] = target: Histone-arginine methyltransferase CARM1 (Homo sapiens) (UniProt Q86X55); assay: Inhibition of PRMT4 (unknown origin)
[15] = target: Protein arginine N-methyltransferase 5 (Homo sapiens) (UniProt O14744); assay: Inhibition of PRMT5 (unknown origin)
[16] = target: N-lysine methyltransferase KMT5A (Homo sapiens) (UniProt Q9NQR1); assay: Inhibition of SETD8 (unknown origin)
[17] = target: Histone-lysine N-methyltransferase SETDB1 (Homo sapiens) (UniProt Q15047); assay: Inhibition of SETDB1 (unknown origin)
[18] = target: N-lysine methyltransferase SMYD2 (Homo sapiens) (UniProt Q9NRG4); assay: Inhibition of SMYD2 (unknown origin)
[19] = target: Cyclin-dependent kinase 12 (Homo sapiens, UniProt Q9NYV4); assay: Inhibition of CDK12 (unknown origin) by using c-myc peptide as substrate in presence of ATP
[20] = target: Cyclin-dependent kinase 2/cyclin E1 (Homo sapiens, UniProt P24941); assay: Inhibition of CDK2/CyclinE (unknown origin) in presence of ATP; format: protein-complex assay
[21] = target: Casein kinase I isoform alpha (Homo sapiens, UniProt P48729); assay: Inhibition of CSNK1A1 (unknown origin)
[22] = target: Glycogen synthase kinase-3 beta (Homo sapiens, UniProt P49841); assay: Inhibition of GSK-3-beta (unknown origin) by HTRF assay
[23] = target: Dual specificity tyrosine-phosphorylation-regulated kinase 1A (Homo sapiens, UniProt Q13627); assay: Inhibition of human DYRK1a
[24] = target: Mitogen-activated protein kinase kinase kinase kinase 1 (Homo sapiens, UniProt Q92918); assay: Inhibition of MAP4K1 (unknown origin) by competition binding assay
[25] = target: Dual specificity mitogen-activated protein kinase kinase 5 (Homo sapiens, UniProt Q13163); assay: Inhibition of MEK5 (unknown origin) by competition binding assay
[26] = target: Platelet-derived growth factor receptor beta (Homo sapiens, UniProt P09619); assay: Inhibition of PDGFR beta (unknown origin)
COLO-679 = assay: Antiproliferative activity against human COLO-679 cells assessed as inhibition of cell viability measured for 3 to 5 days by alamar blue staining based assay; format: functional
Hs746T = assay: Antiproliferative activity against human Hs746T cells assessed as inhibition of cell viability measured for 3 to 5 days by alamar blue staining based assay; format: functional
[27] = Cytotoxicity against human MCF-10A cells assessed as inhibition of cell viability measured for 3 to 5 days by alamar blue staining based assay; format: toxicity
[28] = Antiproliferative activity against human NCI-H2110 cells assessed as inhibition of cell viability measured for 3 to 5 days by alamar blue staining based assay; format: functional
PaTu 8988t = assay: Antiproliferative activity against human PaTu 8988t cells assessed as inhibition of cell viability measured for 3 to 5 days by alamar blue staining based assay; format: functional
SUD4 = assay: Antiproliferative activity against human SU-DHL-4 cells assessed as inhibition of cell viability measured for 3 to 5 days by alamar blue staining based assay; format: functional

Histone-lysine N-methyltransferase, H3 lysine-36 specific (Homo sapiens), sequence (Q96L73 whole entry): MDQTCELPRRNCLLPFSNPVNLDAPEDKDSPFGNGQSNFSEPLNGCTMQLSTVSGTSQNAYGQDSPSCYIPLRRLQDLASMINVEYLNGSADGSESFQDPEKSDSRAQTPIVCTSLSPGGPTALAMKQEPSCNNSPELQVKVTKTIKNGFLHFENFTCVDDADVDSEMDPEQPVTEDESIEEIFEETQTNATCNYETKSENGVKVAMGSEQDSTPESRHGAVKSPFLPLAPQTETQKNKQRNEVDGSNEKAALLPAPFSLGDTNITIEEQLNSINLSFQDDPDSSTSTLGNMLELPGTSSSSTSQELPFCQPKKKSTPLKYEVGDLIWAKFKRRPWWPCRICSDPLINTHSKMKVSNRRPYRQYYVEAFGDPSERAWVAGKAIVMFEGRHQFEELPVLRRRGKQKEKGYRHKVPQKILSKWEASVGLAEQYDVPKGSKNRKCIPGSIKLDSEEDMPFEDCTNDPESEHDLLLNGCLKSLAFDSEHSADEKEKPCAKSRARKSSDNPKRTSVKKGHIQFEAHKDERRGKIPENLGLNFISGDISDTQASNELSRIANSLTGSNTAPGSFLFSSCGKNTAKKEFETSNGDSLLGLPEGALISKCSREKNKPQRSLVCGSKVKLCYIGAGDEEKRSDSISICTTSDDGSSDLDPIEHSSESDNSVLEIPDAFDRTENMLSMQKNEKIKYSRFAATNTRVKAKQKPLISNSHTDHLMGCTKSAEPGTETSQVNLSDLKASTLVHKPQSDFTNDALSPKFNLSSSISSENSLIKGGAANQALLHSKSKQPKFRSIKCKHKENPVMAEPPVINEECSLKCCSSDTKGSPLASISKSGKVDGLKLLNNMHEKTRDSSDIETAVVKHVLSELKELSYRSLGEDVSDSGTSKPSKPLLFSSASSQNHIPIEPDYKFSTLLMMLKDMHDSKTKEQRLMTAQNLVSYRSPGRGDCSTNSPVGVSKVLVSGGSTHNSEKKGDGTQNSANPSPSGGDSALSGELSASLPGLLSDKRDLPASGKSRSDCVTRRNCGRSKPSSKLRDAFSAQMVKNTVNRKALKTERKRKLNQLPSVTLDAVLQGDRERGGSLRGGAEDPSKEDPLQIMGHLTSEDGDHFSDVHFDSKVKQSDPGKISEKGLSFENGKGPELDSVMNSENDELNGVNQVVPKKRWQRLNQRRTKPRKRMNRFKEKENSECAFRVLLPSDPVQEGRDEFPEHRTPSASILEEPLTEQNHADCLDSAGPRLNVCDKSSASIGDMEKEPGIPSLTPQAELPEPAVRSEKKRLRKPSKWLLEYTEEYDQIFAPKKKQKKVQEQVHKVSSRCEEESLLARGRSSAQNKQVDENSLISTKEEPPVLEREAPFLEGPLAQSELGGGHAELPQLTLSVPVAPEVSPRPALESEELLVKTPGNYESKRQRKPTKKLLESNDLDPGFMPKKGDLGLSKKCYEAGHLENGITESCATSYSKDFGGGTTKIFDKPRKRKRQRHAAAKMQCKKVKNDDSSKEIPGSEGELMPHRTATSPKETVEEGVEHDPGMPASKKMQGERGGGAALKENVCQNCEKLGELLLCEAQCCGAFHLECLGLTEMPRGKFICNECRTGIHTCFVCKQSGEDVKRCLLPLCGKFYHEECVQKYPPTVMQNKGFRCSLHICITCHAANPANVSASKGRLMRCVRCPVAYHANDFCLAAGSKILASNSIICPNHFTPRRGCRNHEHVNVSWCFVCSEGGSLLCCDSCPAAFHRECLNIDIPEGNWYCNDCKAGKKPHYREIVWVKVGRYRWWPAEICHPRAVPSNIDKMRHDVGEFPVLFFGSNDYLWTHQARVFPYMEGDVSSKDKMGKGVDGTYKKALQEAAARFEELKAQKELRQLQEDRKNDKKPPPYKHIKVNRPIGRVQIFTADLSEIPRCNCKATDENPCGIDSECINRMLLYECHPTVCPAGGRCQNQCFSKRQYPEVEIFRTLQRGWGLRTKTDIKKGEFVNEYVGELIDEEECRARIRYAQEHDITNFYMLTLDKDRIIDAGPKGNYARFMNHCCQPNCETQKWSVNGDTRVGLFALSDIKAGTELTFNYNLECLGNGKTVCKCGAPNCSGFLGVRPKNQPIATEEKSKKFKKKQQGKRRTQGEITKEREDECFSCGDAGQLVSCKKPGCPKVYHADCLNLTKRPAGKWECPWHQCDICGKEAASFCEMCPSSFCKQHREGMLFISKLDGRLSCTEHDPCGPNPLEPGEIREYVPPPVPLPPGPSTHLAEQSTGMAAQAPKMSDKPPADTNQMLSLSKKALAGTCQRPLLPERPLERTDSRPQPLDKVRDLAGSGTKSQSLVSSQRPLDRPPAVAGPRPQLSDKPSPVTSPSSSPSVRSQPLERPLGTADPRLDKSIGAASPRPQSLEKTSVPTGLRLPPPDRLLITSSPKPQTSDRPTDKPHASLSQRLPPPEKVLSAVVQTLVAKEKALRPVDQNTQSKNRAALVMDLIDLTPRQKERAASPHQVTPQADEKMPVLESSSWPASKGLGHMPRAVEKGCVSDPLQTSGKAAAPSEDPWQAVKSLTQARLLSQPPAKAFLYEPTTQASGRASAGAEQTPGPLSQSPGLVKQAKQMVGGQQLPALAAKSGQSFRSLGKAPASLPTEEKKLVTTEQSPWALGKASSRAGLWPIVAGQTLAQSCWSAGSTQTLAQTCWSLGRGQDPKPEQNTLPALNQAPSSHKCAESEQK
Platelet-derived growth factor receptor beta, sequence (P09619 whole entry): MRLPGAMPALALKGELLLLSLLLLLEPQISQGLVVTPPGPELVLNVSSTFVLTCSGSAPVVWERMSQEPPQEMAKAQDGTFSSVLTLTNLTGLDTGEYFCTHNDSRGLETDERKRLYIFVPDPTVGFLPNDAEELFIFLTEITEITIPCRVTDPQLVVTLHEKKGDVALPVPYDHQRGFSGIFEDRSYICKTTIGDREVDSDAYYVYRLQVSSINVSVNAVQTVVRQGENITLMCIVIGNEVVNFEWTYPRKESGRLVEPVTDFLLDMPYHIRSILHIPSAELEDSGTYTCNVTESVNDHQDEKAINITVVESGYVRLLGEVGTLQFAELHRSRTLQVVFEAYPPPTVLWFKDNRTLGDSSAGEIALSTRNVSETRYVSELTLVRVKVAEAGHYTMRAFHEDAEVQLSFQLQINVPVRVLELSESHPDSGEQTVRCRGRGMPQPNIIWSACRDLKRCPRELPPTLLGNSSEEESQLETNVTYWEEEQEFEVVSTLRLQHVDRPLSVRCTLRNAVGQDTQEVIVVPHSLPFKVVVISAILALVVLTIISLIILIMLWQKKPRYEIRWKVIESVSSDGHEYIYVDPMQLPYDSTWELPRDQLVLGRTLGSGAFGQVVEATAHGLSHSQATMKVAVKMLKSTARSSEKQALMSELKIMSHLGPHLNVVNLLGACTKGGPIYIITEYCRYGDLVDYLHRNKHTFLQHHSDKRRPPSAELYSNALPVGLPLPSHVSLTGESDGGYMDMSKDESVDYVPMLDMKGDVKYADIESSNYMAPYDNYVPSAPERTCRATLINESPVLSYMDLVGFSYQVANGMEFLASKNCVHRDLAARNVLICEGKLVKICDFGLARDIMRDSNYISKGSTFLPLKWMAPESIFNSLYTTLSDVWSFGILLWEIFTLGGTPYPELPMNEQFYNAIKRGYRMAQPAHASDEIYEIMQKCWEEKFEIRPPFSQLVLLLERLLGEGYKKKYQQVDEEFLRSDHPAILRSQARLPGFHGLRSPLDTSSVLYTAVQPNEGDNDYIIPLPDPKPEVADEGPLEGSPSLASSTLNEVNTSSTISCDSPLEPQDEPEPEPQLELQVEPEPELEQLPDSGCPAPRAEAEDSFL
Dual specificity mitogen-activated protein kinase kinase 5, sequence (Q13163 whole entry): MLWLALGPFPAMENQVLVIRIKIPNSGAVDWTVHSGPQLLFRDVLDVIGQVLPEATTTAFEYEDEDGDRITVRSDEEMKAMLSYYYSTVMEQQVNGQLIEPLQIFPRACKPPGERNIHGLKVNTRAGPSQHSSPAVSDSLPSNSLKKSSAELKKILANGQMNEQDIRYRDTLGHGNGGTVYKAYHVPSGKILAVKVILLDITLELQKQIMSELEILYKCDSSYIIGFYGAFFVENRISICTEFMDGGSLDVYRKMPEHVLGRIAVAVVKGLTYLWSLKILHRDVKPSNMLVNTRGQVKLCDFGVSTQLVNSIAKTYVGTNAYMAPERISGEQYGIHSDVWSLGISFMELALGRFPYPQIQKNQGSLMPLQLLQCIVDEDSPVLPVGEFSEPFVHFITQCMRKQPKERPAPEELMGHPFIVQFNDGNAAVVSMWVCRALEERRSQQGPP
Histone-arginine methyltransferase CARM1 (Homo sapiens), sequence (Q86X55 whole entry): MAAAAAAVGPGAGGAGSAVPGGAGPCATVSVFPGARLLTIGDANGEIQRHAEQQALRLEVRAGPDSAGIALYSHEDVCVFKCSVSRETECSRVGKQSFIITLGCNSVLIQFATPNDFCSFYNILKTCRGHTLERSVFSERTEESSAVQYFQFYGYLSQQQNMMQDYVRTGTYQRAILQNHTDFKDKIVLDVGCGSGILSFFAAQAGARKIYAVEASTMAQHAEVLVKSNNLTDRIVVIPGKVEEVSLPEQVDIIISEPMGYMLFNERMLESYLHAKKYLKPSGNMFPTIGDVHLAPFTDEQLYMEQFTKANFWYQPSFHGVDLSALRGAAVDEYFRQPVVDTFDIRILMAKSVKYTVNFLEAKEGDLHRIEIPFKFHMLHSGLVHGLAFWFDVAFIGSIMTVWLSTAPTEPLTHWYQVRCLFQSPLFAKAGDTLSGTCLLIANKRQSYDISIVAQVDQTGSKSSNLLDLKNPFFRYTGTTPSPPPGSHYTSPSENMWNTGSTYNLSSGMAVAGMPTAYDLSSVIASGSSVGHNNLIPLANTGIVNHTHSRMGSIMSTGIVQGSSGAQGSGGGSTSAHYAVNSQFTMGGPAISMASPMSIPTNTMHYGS

- IC50 [1]: 0.088 µM
- logD [2]: 1.9
- Kd [3]: 0.133 µM
- -TdeltaS [4]: -5 kcal/mol
- deltaS [4]: 17 cal/mol.K
- Ratio IC50 (Homo sapiens [5]): 2
- inhibition [6]: Dose-Dependent Effect
- IC50 [7]: 0.183 µM
- fold change (FC) [8]: 4
- inhibition [9]: inactive
- inhibition [10]: inactive
- inhibition [11]: inactive
- inhibition [12]: inactive
- inhibition (Homo sapiens [13]): inactive
- inhibition [14]: inactive
- inhibition [15]: inactive
- inhibition [16]: inactive
- inhibition [17]: inactive
- inhibition [18]: inactive
- IC50 [19]: > 20 µM
- IC50 [20]: > 20 µM
- IC50 [21]: > 20 µM
- IC50 [22]: > 20 µM
- IC50 [23]: > 20 µM
- IC50 [24]: > 20 µM
- IC50 [25]: > 20 µM
- IC50 [26]: > 20 µM
- IC50 (COLO-679): > 10 µM
SMILES: C[C@H]1CC(=O)Nc2cc(C(=O)NCCC3CC3)ccc2N1C(=O)N1CC2CC2C1 (stereo partly drawn)
- IC50 (Hs746T): > 10 µM
- IC50 [27]: > 10 µM
- IC50 [28]: > 10 µM
- IC50 (PaTu 8988t): > 10 µM
- IC50 (SUD4): > 10 µM

Source: ChEMBL document CHEMBL5661986, “Discovery of the SMYD3 Inhibitor BAY-6035 Using Thermal Shift Assay (TSA)-Based High-Throughput Screening” (SLAS Discov, 2021)
